Laboratory results as given in the RNAGym collection of RNA variant scans (doi:10.1126/science.aae0568).
Fewer inactive variants are shown than the library holds.

B1: tRNA (parent)
chain: GUUCCGUUGGCGUAAUGGUAACGCGUCUCCCUCCUAAGGAGAAGACUGCGGGUUCGAGUCCCGUACGGAACG

Variants of: B1
Assay: yeast fitness relative to wild type (ratio to wild type); higher = fitter; tRNA-Arg(CCU), competitive growth, 37 C, YPD
In short: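 Gene amplicons from the start population and from each of six end populations were read by 100-nucleotide paired-end sequencing. Those end populations came from pooled Saccharomyces cerevisiae strains carrying tRNA-Arg(CCU) gene variants at the native locus, competed in YPD at 37°C for 24 hours. Fitness relative to wild type was worked out from changes in genotype frequencies. Genotypes needed ≥ 100 starting reads, and estimates < 0.5 were set to 0.5.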

Variant	yeast fitness
GUUACGUUGGCGUAAUGGUAACGCGUCUCCCUCCUAAGAAGAAGACUGCGGGUUCGAGUCCCCUACGGAACG [C4A G39A G63C]	≤ 0.5
GUUCCGUUGGCGUAAUGGUAACGCGUCUGCCGCCUAAAGAGAAGAUUGCGGGUUCGAGUCCCGUACGGAUCG [C29G U32G G38A C46U A70U]	≤ 0.5
GUUCCGCUGGCGUAAUGGUAACGCGUCUUCCUCCUAAGGAGAAGAUUGCGGGUUCGAGUCCCGUUCGGAACG [U7C C29U C46U A65U]	≤ 0.5
GUUGCGUUGGCGAAAUGGUAACGCGUCUCGCUCCUAAGGAGAAGACUGCGGGUUCGAGUCCCGUACGGAACG [C4G U13A C30G]	≤ 0.5
GUUCCGUUGGGGUAAUGGUAACGCGUCUCCCUCCUAAGGAGAAGACUGCGGGUUCGAAUCCCGUACGGAACG [C11G G58A]	0.722
GUUCAGUUGGCGUAUUGGCAACGCGUCUCCGUCCUAAGAAGAAGACUGCGGGUUCGAAUCCCGUACAGAACG [C5A A15U U19C C31G G39A G58A G67A]	≤ 0.5
GUUCCGUUGGCGUAGUAGUAACGCGUCUGCUUCCUAAGGAGAAGACUGCGGGUUCGAGUCCCGUGGGGAACG [A15G G17A C29G C31U A65G C66G]	0.552
GUUCCGGUGGCGUAAUGGUAACGCGUCUUCCUCCUAAGGAGAAGACUGCGGGUUCGAGUCCCGUACGGAACG [U7G C29U]	0.775
GGUCCGUUGGCGUAAUGGUAACGCGUCUCCCUCUUAAGGAGAAGACUGCGGGUUCGAGUCCCGUACGGUACG [U2G C34U A69U]	0.543
GUUACGUUGGCGUAAUGGUAACGCGUCUCCCCCCUAAGGAGAAGACUGCGGGUUCGAGGCCCGUACGGAACG [C4A U32C U59G]	≤ 0.5
GUUCCGUUGGCGUAAUGGUAACGCGUCUCCCUCCUAAGGAGGAGACUGCGGGUUCGAGUCCCGUACUGAACG [A42G G67U]	0.633
GUUCCGUUGGUGUCGUGGUAACGCGACUCCCUCAUAAGGAGAAGACUGCGGGUUCGAGUCCCAUACGGAACG [C11U A14C A15G U26A C34A G63A]	≤ 0.5
GUUCCGUCGGCGUAAUAGUAACGCGUCUCCCUCCUAAGGAGAAGACUGCGGGUUCGAGUCCCGUACGGAUCG [U8C G17A A70U]	≤ 0.5
GUUCCGUUGGGGUGAUGGUAACGCGUCUCCCUCCUAAGGAAAAGACUGCGGGUUCGAGUCCCGUACGGAACG [C11G A14G G41A]	≤ 0.5
GUUGCGUUGGCGUAAUGGUAACGCGUCUCCCUCCUACGGAGAAGACUGCGAGUUCGAGUCCCGUACGGAACG [C4G A37C G51A]	0.628
GUUCCGUUGGGGUAAUGGUAACGCGUCUCCCUCCUAAGGAGAAGACUGCGGGUUCGAGUCCCGUCGGGAACG [C11G A65C C66G]	≤ 0.5
GUUCCGUUGGCGUACUGGAAACGCGUCUCCCUCCUAAGGAGAAGACUGCGGGUUCGAGUCCCGUACGGAACG [A15C U19A]	0.817
GUUCCGUUGGCGUAAUGGUAACGCGUCUCCCUCCUAAGGAGGAGACUGCGGGUUCGAAUCCCGUACGGAACG [A42G G58A]	0.879
GUUCCGUUGGAGUAAUGGUAAAGCGUCUGCCUCCUAAGGAGAAGACUGCGGGUUCGAGUCCCGUACGGAACG [C11A C22A C29G]	0.545

Variant	yeast fitness
GUUCCGUUGGCGCAAUGGUGACGCGUCUCCUUCCUAAGGAGAAGACUGCGGGUUCGAGUCCCGUACGGAACG [U13C A20G C31U]	0.777
GUUCCGUUGGCGUAAUGGUAACGCGUCUCCCUACUAUGGAGAAGACUGCGGGUUCGAGUCCAGUACGGACCG [C33A A37U C62A A70C]	0.605
GUUCUGUUGGCGUAAUGGUAACGCGUCUCCCUCCUAAGGAGAAGACUGCAGGUUCGAGUCCCGUAAGGAACG [C5U G50A C66A]	≤ 0.5
GUUCCGUUGGCGUAAUGGUAACGCGUCUUCCUCCUAACAAGAAGACUGCGGGUUCGAGUCCCGUGAAGAACG [C29U G38C G39A A65G C66A G67A]	≤ 0.5
GUUCCGUUGGGGUAAUGGUAACGCGUCUCCCUCCUAAGGAGAUGACUGCGGGUUCGAGUCCCGUACCGAACG [C11G A43U G67C]	0.505
GUUCCGUUGGCGUAAUGGUAACGCGUCUCCCUCCUAAGGAGAAGACUGCGGGUUCGAGUCCCGUACAGAUCG [G67A A70U]	0.938
GUUCCGUUCGCGUAAUGGUAACGCGCCUCCCUCCUAAGGAGAAGACUGCGGGUUCGAGUCACGUACAGAACG [G9C U26C C61A G67A]	≤ 0.5
GUUCGGUUGGCGUAAUGGUAACGCGUCUCCCUCCUAAGGAGAAAACUGCGGGUUGGAGUCCCGUACGGAACG [C5G G44A C55G]	0.527
GUUCCGUUCGCGUGAUGGUAACGCGUCUCCCUCCUAAGGAGAAGACUGCGGGUUCGUGUAGCGUACGGAACG [G9C A14G A57U C60A C61G]	≤ 0.5
GUUCCGUUGGCGUAAUGGUAAUGCGUCUUCCUCCUAAGGAAAAGACUGCGGGUUUGAGUCACGUACGGAACG [C22U C29U G41A C55U C61A]	≤ 0.5
GUUCCGCUGGCGUAGUAGUAACGCGUCUCCCUCCUAAGGAGAAGACUGCGGGUUCGAGUCCCGUCCGGAGCG [U7C A15G G17A A65C A70G]	≤ 0.5
GUUCCGUUAGCGUAAUGGUAACGCGUCCCCCUCCUAUGGAGAAGACAGCGGGUUCGAGUCUCGUACGGAACG [G9A U28C A37U U47A C61U]	0.871
GUUCCAUUGGAGUCAUGGCAACGCGUCUCCCACCUAAGGAGCAGACUGCGGGUUCGAGUCCCGUACGGAACG [G6A C11A A14C U19C U32A A42C]	0.664
GUUCCGUUGGCGUAAUGGUAACGGGUCUACCUCCUAAGGAGAAGACUGCCGGUUCGCGUCCCGUACGGAACG [C24G C29A G50C A57C]	≤ 0.5
GUUCCGUUGGCGUAAUGGUAACGCGUCUCGCUCCUAAGGAGAAGACUGCGGGUUCGAGUCCCGUACGGCACG [C30G A69C]	0.687
GUUCCGUUGGGGUAAAGGUAACGCGUCUUCCUCCUAAGGAGAAGACUGCGGGCUCGAGUCCGGUACGGAACG [C11G U16A C29U U53C C62G]	≤ 0.5
GCUCCGUUGGAGUAAUGGUAACGCGUCUCCCUCCUAAGGACAAGACUGCGGGUUCGAGUCACGUACGGAACG [U2C C11A G41C C61A]	≤ 0.5
GUUCCGUUGGCGUAAUGGUAAGGCGUCUCCCUCCUAAGGAGAAGACAGCGGGUUCGAGUCCCGUACAGAACG [C22G U47A G67A]	≤ 0.5
